Source: PMC2882558 (Biopolymers, 2010)
Where two headings read alike, the source gives them in different places. Square brackets hold non-standard residues; d marks the D form. Ends that are not written are not given here. Peptide text beside a SMILES is read from it. Nle = CCCC[C@H](N)C(=O)O

Key:
20S proteasome = experiment: Peptidase activities of 20S proteasome; format: biochemical, human; conditions: single peptides; not shown
How it was run: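 Human erythrocyte 20S CP, latent or 0.005% SDS-activated, 3 nM final; 50 mM Tris/HCl pH 8.0, DMSO ≤3% final. Test peptide preincubated 10 min at room temperature, then substrate added at 50 or 100 μM final: Suc-LLVY-MCA (ChT-L), Boc-LRR-MCA (T-L), Z-LLE-βNA (PGPH). Emission 460 nm every 2 min, ≤60 min, 37°C; nmol product/mg CP/s; ≥3 repeats across proteasome batches.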

[1] = Solubility in NMR phosphate buffer; format: physicochemical; conditions: KH2PO4/Na2HPO4 buffer, pH 6.8 (NMR samples)
[2] = system: 20S proteasome activated with 0.005% SDS, ChT-L activity; experiment: ChT-L peptidase activity of SDS-activated 20S proteasome; format: biochemical, human; conditions: 100% = DMSO solvent control
[3] = system: 20S proteasome (CP) with PA28αβ activator; format: biochemical, human
How it was run: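 Human erythrocyte 20S CP (3 nM final) in 50 mM Tris/HCl pH 8.0 was pretreated with DMSO (≤3% final) or peptide, then mixed with purified human PA28αβ at set molar ratios. After 5 min preincubation, SucLLVY-MCA (50 or 100 μM final) was added. AMC fluorescence at 460 nm was read every 2 min for up to 60 min at 37°C. Activity was expressed as nmol AMC/mg CP/s, with ≥3 repeats using different proteasome batches.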

IPKIEDGNDFGV
Effect on any of the peptidase activities of 20S proteasome (20S proteasome): did not substantially affect

N=C(N)NCCC[C@H](NC(=O)CN)C(=O)N[C@@H](CCCCN)C(=O)N[C@@H](CCCCN)C(=O)N[C@@H](CCCNC(=N)N)C(=O)N[C@@H](CCCNC(=N)N)C(=O)N[C@@H](CCC(N)=O)C(=O)N[C@@H](CCCNC(=N)N)C(=O)N[C@@H](CCCNC(=N)N)C(=O)N[C@@H](CCCNC(=N)N)C(=O)N1CCC[C@H]1C(=O)N[C@@H](CO)C(N)=O [Tat1]
Solubility in buffer [1]: not fully soluble

CCCC[C@H](NC(=O)CNC(=O)[C@H](CCCCN)NC(=O)[C@@H](NC(=O)[C@H](CCC(=O)O)NC(=O)CNC(=O)[C@H](CCCNC(=N)N)NC(=O)[C@@H]1CCCN1C(=O)[C@H](CCCCN)NC(=O)[C@@H](N)CCCCN)[C@@H](C)O)C(=O)N[C@H](C(=O)N[C@@H](Cc1ccc(O)cc1)C(N)=O)[C@@H](C)CC [KKP] (H-KKPRGETKG[Nle]IY-NH2)
% of Ch-L activity, SDS-activated proteasome ([2]; 1 mM peptide): 107%
% of Ch-L activity, SDS-activated proteasome ([2]; 2 mM peptide): 115%
% of Ch-L activity, SDS-activated proteasome ([2]; 5 mM peptide): 108%
% of Ch-L activity, SDS-activated proteasome ([2]; 10 mM peptide): 106%

IPRIEDGNNFGV
Effect on any of the peptidase activities of 20S proteasome (20S proteasome): did not substantially affect

PA28αβ: purified human PA28αβ proteasome activator (BioMol Inc.)
Activation of CP by PA28αβ (fold) ([3]; CP:PA28αβ molar ratio 1:1): approximately 2,5 x
Activation of CP by PA28αβ (fold) ([3]; CP:PA28αβ molar ratio 1:2): ~5 x
Activation of CP by PA28αβ (fold) ([3]; CP:PA28αβ molar ratio 1:4): ~8 x

RKKRRQRRQDPI-NH2 [Tat2]
Solubility in buffer [1]: not fully soluble
